Results taken from ChEMBL document CHEMBL3758111, “DFT Calculations and ROESY NMR Data for the Diastereochemical Characterization of Cytotoxic Tetraterpenoids from the Oleoresin of Abies balsamea” (J Nat Prod, 2015).

Assays:
[1] = Cytotoxicity against human WS1 cells assessed as growth inhibition after 48 hrs by resazurin assay; type: cell-based; details: WS1, 48 h
How it was run: (§1)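 Human lung carcinoma A549, colon adenocarcinoma DLD-1 and normal skin fibroblast WS1 cells were tested by resazurin reduction, following an earlier-published protocol. Values are IC50, the concentration inhibiting 50% of cell growth. Etoposide served as the positive control.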

[2] = Cytotoxicity against human DLD1 cells assessed as growth inhibition after 48 hrs by resazurin assay; type: functional, cell-based; details: DLD-1, 48 h; how it was run: as §1
[3] = test system: A549; experiment: Cytotoxicity against human A549 cells assessed as growth inhibition after 48 hrs by resazurin assay; type: functional, cell-based; details: A549, 48 h; how it was run: as §1

Row | Structure (SMILES) | IC50 [1] | IC50 [2] | IC50 [3]
1 | C=C(C)[C@@H]1CC=C2[C@@H](CC[C@]3(C)[C@@H]([C@H](C)CC(=O)[C@@H]4CC=C(CCC=C(C)C)C[C@@]4(C)C(=O)O)CC[C@@]23C)[C@@]1(C)CCC(=O)O | > 10 µM | > 10 µM | > 10 µM
2 | COc1cc([C@@H]2c3cc4c(cc3[C@@H](O[C@@H]3O[C@@H]5CO[C@@H](C)O[C@H]5[C@H](O)[C@H]3O)[C@H]3COC(=O)[C@H]23)OCO4)cc(OC)c1O [ETOPOSIDE] | > 10 µM | 2 µM | 1.7 µM
3 | C=C(C)[C@@H]1CC=C2[C@@H](CC[C@]23C(=C)CC[C@@]3(C)[C@H](C)CC(=O)[C@H]2CC(CCC=C(C)C)=CC[C@]2(C)C(=O)O)[C@@]1(C)CCC(=O)O | > 10 µM | > 10 µM | > 10 µM
4 | C=C(C)[C@@H]1CC=C2[C@@H](CC[C@]23C(=C)CC[C@@]3(C)[C@H](C)CC(=O)[C@H]2CC(CCC=C(C)C)=CC[C@]2(C)C(=O)O)[C@@]1(C)CCC(=O)OC | > 10 µM | > 10 µM | 7.2 µM
5 | C=C(C)[C@@H]1C=CC2=C3CC[C@@](C)([C@H](C)CC(=O)[C@H]4CC(CCC=C(C)C)=CC[C@]4(C)C(=O)O)[C@]3(C)CC[C@H]2[C@@]1(C)CCC(=O)O | > 10 µM | > 10 µM | 9 µM
6 | C=C(C)[C@@H]1C=CC2=C3CC[C@@](C)([C@H](C)CC(=O)[C@@H]4CC=C(CCC=C(C)C)C[C@@]4(C)C(=O)O)[C@]3(C)CC[C@H]2[C@@]1(C)CCC(=O)OC | > 10 µM | > 10 µM | 6.7 µM
7 | C=C(C)[C@@H]1C=CC2=C3CC[C@@](C)([C@H](C)CC(=O)[C@H]4CC=C(CCC=C(C)C)C[C@]4(C)C(=O)O)[C@]3(C)CC[C@H]2[C@@]1(C)CCC(=O)O | > 10 µM | > 10 µM | > 10 µM
8 | C=C(C)[C@@H]1C=CC2=C3CC[C@@](C)([C@H](C)CC(=O)[C@@H]4CC=C(CCC=C(C)C)C[C@@]4(C)C(=O)O)[C@]3(C)CC[C@H]2[C@@]1(C)CCC(=O)O | > 10 µM | > 10 µM | 10 µM
9 | C=C(C)[C@@H]1C=CC2=C3CC[C@@](C)([C@H](C)CC(=O)[C@@H]4CC(CCC=C(C)C)=CC[C@@]4(C)C(=O)O)[C@]3(C)CC[C@H]2[C@@]1(C)CCC(=O)O | > 10 µM | > 10 µM | > 10 µM
10 | C=C(C)[C@@H]1CC=C2[C@@H](CC[C@]23C(=C)CC[C@@]3(C)[C@H](C)CC(=O)[C@@H]2CC(CCC=C(C)C)=CC[C@@]2(C)C(=O)O)[C@@]1(C)CCC(=O)O | > 10 µM | > 10 µM | > 10 µM
